# Source: PubChem (SRMLSC)
# This excerpt belongs to a sample that is enriched for hits.
# HUVEC prolif 384 = blocks proliferation of human endothelial cells. viability, % at 10 µM (by protocol). HUVEC proliferation, CellTiter-Glo luminescence, 72 h; stronger effect = lower value. hit rate 1.1% among 86,000;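 active = viability at or below 30%; inactive = viability above 30%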;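 also: 100% = median luminescence of DMSO-only cell control wells on each plate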
# HCT116 PTEN-null = suppresses growth of cells with PTEN deletion | AID 827 | HCT116 PTEN-null viability, CellTiter-Glo, 60 h; stronger effect = lower value | hit rate 1.2% among 140,000 | viability, % at 10 µM;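 active = viability at or below a set limit, 4 SD under the median of all tested compounds, cut at about 3.7% in these data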;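 also: PTEN knockout HCT116 line with beta catenin targeted HCT116 as companion control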
# Fibroblast inh = blocks proliferation of human lung fibroblasts. LL 47 human lung fibroblast viability, ATP luminescence; stronger effect = lower value. viability, % at 10 µM. hit rate 1.1% among 85,000;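 active = viability at or below 50% in the single dose screen; inactive = viability above 50%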;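 also: compound exposure lasted 72 h before the ATP readout; 100% = median luminescence of untreated cell-only wells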
#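 Material: Human LL 47 lung fibroblast cells | Input: 1,150 cells/well | Buffer or medium: IMEM plus 15% FBS | Compound dosing: 0.1% DMSO in all compound wells | Times: Overnight cell rest, 72 h compound treatment at 37 °C | Signal: CellTiter-Glo luminescence measuring cellular ATP | Measure: % viability versus median cells-only luminescence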
# HCT116 bCat-KO = beta-catenin-lacking colon tumor cell growth suppression. HCT116 beta-catenin knockout viability, CellTiter-Glo, 60 h; stronger effect = lower value. hit rate 1.5% among 140,000. viability, % at 10 µM. AID 818;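 active = viability at or under a set limit, the compound median less 4 SD, cut at about 6% in these data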;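 also: 0% = Hyamine 1622 control at 20 µM and 100% = untreated cell control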
# H69AR inhibit = growth inhibitors of human H69AR lung tumor cells | H69AR lung tumor viability, ATP luminescence, 72 h; stronger effect = lower value | viability, % at 10 µM | hit rate 6% among 85,000;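 active = viability at or below 40%; inactive = viability above 40%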;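 also: multidrug resistant small cell line overexpressing MRP-1 efflux transporter; 100% = mean luminescence of untreated control wells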
# * = called active by the depositor; / = not tested or not shown.
SMILES,HUVEC prolif 384,HCT116 PTEN-null,Fibroblast inh,HCT116 bCat-KO,H69AR inhibit
CCOC(=O)N1CCN(S(=O)(=O)c2ccc(C(=O)NNc3nc4c(C)cccc4s3)cc2)CC1,/,10.9,/,11.1,/
Cc1cc2c(=O)n(Cc3ccco3)c(SCC(=O)c3ccc(Cl)s3)nc2s1,82.0,70.2,99.5,71.4,12.7*
CCOC(=O)c1c(CSc2ccccc2)oc2ccc(O)cc12,/,93.8,/,85.2,/
CN(Cc1ccccc1)c1ccc(N2C(=O)CCCC2=O)cc1[N+](=O)[O-],/,94.4,/,90.8,/
Cc1cc(NC(=O)c2ccc3c(c2)C(=O)N(CCC(C)C)C3=O)no1,93.2,67.8,99.5,71.5,39.9*
O=S(=O)(Cc1ccccc1)N1CCc2ccccc21,76.6,44.1,96.5,60.2,27.6*
CCC1C/C(=C\c2cccnc2)C(=O)/C(=C/c2cccnc2)C1 (configuration not stated),/,1.5*,/,2.2*,/
CC1CCc2nc(NC(=O)CSc3nc4ccccc4o3)sc2C1 (configuration not stated),62.9,84.2,88.2,86.1,30.6*
Cc1c(NC(=O)c2cc3nc(-c4ccc(Cl)cc4)cc(C(F)(F)F)n3n2)c(=O)n(-c2ccccc2)n1C,94.5,73.4,112.0,69.3,18.2*
COc1ccc(N2CCN(Cc3nc(N)nc(Nc4ccccc4OC)n3)CC2)cc1,97.5,96.4,103.1,85.8,7.7*
CCCCCCCCCCCCCCCC(O)C(N)CO (configuration not stated),/,1.5*,/,1.9*,/
COc1ccc(OC)c(/C=C/C(=O)N2C(=O)c3cccc(N)c3C2=O)c1,/,75.8,/,61.6,/
CC(C)(C)C1=C(C#N)C(c2cccnc2)C(C#N)=C(N)O1 (configuration not stated),/,104.5,/,100.6,/
Cc1ccc(-c2nc3cccnc3o2)cc1NC(=O)COc1ccc(Cl)cc1C,33.3,23.0,62.6,95.1,6.9*
Cc1ccc(C)c(N2CCN(c3nnnn3-c3ccccc3)CC2)c1,89.1,37.0,84.5,46.6,19.9*
O=C(Nc1ccc2ccccc2c1)[C@@H]1C[C@H]1[C@@H](NP(=O)(c1ccccc1)c1ccccc1)c1ccccc1,/,59.6,/,63.0,/
CCN(CC)S(=O)(=O)c1cccc(-c2nnc(SCC(=O)NC3CCCCCCC3)n2N)c1,93.7,83.8,94.6,82.1,46.8
Cc1cccc(NC(=S)NNC(=O)c2ccco2)c1,/,96.2,/,97.7,/
CCOC(=O)Cc1csc(NC(=O)NC2(C(F)(F)F)Oc3ccc(Cl)cc3O2)n1 (configuration not stated),/,75.5,/,81.8,/
Fc1cccc2sc(Nc3nc4cc5c(cc4s3)OCCO5)nc12,/,84.3,/,71.1,/
N#CCC(=O)NCCCc1ccccc1,/,96.2,/,97.8,/
COc1cc2c(cc1NC(=O)CSc1nnnn1-c1ccccc1)oc1ccccc12,57.2,51.1,76.1,35.4,18.9*
CCN1CCN(c2ncnc3c2cnn3-c2ccccc2)CC1,98.1,100.3,102.5,88.4,87.9
O=C1CC(c2ccco2)CC(O)=C1C=Nc1cc(Cl)ccc1O (configuration not stated),76.8,88.3,99.1,81.5,5.3*
O=C(Nc1ccccc1NC(=O)c1c(F)c(F)c(F)c(F)c1F)c1c(F)c(F)c(F)c(F)c1F,75.8,2.6*,92.9,2.4*,100.6
SMILES,HUVEC prolif 384,HCT116 PTEN-null,Fibroblast inh,HCT116 bCat-KO,H69AR inhibit
Cn1c(=O)[nH]c(=O)c2c1nc(N1CCN(Cc3ccccc3)CC1)n2CCCc1ccccc1,85.1,5.7,92.5,5.6*,71.5
CCOC(=O)c1cnc(-n2nc(C)cc2C)nc1NNc1nc(-c2ccccc2)cc(-c2ccccc2)n1,/,4.4,/,4.5*,/
O=C(Nc1cccnc1)c1ccc(COc2ccccc2Br)o1,24.4*,26.5,59.0,25.6,44.4
CCOC(=O)c1c(CN2CCN(Cc3ccccc3)CC2)n(C)c2cc(Br)c(OC)cc12,74.8,55.8,101.4,56.0,13.9*
N#CC1=C(N)Oc2cc3ccccc3cc2C1c1cccnc1 (configuration not stated),66.5,30.4,70.3,33.5,19.6*
Cc1nc2sc3c(c2c2nc(-c4ccco4)nn12)CC(C)(C)OC3,96.8,/,112.7,/,78.2
CC(CNc1ccccc1O)C(=O)O (configuration not stated),/,68.5,/,70.4,/
CC12CCC(C(=O)NCc3ccc4c(c3)OCO4)(C(=O)C1=O)C2(C)C (configuration not stated),102.6,105.8,103.6,94.7,92.9
O=C(CCCC(=O)N(CC(=O)NC1CCCC1)Cc1ccc2c(c1)OCO2)Nc1ccccn1,107.4,107.6,98.3,94.0,99.7
O=[N+]([O-])c1ccc(/C=N/n2cnc3ccccc32)s1,/,3.0*,/,2.4*,/
